Only a selection was taken, and hits are over-represented in it overall.
Avidin fluor – avidin bead compound fluorescence profile; Avidin beads, compound fluorescence 488/530 nm, flow cytometry; active compounds read high; fluorescence (KMESF) at 10 µM; actives 0.38% (n = 220,000); AID 1775; in the data active means fluorescence above about 47
ABCB1 inh – human ABCB1 inhibition, ABCG2 as counter-screen; P08183; CCRF-Adr cells, JC-1 efflux, flow cytometry; inhibition, % at 6.6 µM; actives 0.067% (n = 190,000); AID 1326; in the data active means inhibition above about 40%;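 further: 0% = vehicle and 100% = reference inhibitor; higher value means more JC-1 retained so stronger ABCB1 efflux block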
GSH fluor – GSH bead compound fluorescence profile | GSH beads flow cytometry, compound fluorescence 488/530 nm; active compounds read high | fluorescence (KMESF) at 10 µM | actives 0.25% (n = 190,000) | AID 1776; in the data active means fluorescence above about 89;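 further: glutathione beads carrying GST-tagged Bcl family fusion proteins plus one bare bead set; values are compound well signal with DMSO vehicle wells as background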
Lmaj promast – inhibitors of Leishmania major promastigote growth. Leishmania major promastigotes, resazurin fluorescence viability. inhibition, % at 10 µM. actives 9% (n = 200,000);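 further: promastigotes grown with compound for 44 hours at 28 °C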
ABCG2 block – inhibitors of human ABCG2 transporter, ABCB1 counter-screen; inhibition, % at 6.6 µM; Q9UNQ0; IgMXP3 cells, JC-1 efflux, flow cytometry; actives 0.1% (n = 190,000); AID 1325;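 active means inhibition above 80%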;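 further: 0% = DMSO and 100% = nicardipine control wells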
Target sequence (Q9UNQ0 whole entry, looked up): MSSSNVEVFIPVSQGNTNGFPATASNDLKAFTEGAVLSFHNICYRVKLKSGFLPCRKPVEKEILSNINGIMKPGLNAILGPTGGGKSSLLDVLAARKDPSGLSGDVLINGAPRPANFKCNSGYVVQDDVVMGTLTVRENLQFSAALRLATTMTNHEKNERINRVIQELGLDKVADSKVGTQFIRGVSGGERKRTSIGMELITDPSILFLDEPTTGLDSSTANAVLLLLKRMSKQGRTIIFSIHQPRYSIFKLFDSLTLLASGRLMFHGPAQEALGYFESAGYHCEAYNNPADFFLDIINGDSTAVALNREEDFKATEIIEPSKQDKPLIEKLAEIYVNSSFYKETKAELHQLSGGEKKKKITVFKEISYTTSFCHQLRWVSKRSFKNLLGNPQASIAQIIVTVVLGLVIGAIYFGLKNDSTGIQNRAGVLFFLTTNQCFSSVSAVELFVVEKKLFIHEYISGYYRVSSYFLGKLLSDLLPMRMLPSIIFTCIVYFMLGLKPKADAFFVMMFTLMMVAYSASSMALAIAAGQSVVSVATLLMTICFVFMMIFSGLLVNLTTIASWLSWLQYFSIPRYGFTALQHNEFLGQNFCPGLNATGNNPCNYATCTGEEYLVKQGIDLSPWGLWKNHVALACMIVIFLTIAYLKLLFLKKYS
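Times: 10 min at 25 °C | Test system: Two drug-resistant human cell lines, ABCG2 and ABCB1 | Quantity: 3 million cells/mL final, two lines in 1:1 ratio | Signal: Flow cytometry, 530 nm JC-1 signal | Dosing: Compound at 6.6 µM | Controls: Nicardipine and DMSO wells | Reagent: JC-1 as fluorescent efflux pump substrate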
PKD1 inh – blocks activity of human protein kinase D1 | Q15139 | PKD1 kinase fluorescence polarization assay | inhibition, % (concentration not given with the values) | actives 0.056% (n = 200,000)
PKD FP artifact – FP interference, PKD inhibitor counter-screen. shares compounds with PKD1 inh. 85 tested, under 10 active. AID 1315. PKD1 FP assay interference counter-screen, fluorescence polarization. inhibition, % at 10 µM; call rule not given here
* hit, by the source's call; . = not tested or not shown. Unless noted, no stated cut-off is given here; in the data, active means inhibition above about 50%; inactive means the rest.

SMILES	Avidin fluor	ABCB1 inh	GSH fluor	Lmaj promast	ABCG2 block	PKD1 inh	others
O=C1NC(=O)N(Cc2ccco2)C(=O)/C1=C/C=C/c1ccco1	7	.	.	.	.	.
Nc1c(C(=O)NC2CCCC2)c2nc3ccccc3nc2n1CC1CCCO1 (configuration not stated)	5	-1	11	51*	-4	-9
Cc1ccc(Cn2nc(C)c(C=O)c2Cl)cc1	10	-2	18	-6	-3	1
C/C(=N\Nc1ccccc1)c1c(O)n(C)c(=O)n(C)c1=O	5	0	10	76*	8	-8
CC1CN=C(Nc2ccc(F)cc2)S1 (configuration not stated)	12	0	16	-2	1	-4
CCCCNC(=O)NC(C(N)=O)P(=O)(OCC)OCC (configuration not stated)	9	.	.	.	.	.
O=C(COc1ccc(Br)cc1)N1CCN(Cc2c[nH]c3ccccc23)CC1	13	1	31	13	7	4
Cc1ccc(-c2nc(CS(=O)CC(=O)N3CCC4(CC3)OCCO4)c(C)o2)cc1 (configuration not stated)	12	1	26	-4	4	-13
CCOC(C(=O)OCC(O)CN(CC)CC)(c1ccccc1)c1ccccc1 (configuration not stated)	5	0	13	100*	-6	-10
CCCC/C(C)=C/[C@@H](NP(=O)(c1ccccc1)c1ccccc1)c1ccccc1	10	1	17	25	7	-13
CN1CCC(N(C)c2ncnc3ccc(Br)cc23)CC1	15	0	32	52*	0	-1
c1ccc(Cn2ccnc2)cc1	7	0	20	-8	0	-4
CCCC1=C(C(=O)OCC)C2(C(=O)Nc3ccccc32)C(C#N)=C(N)O1 (configuration not stated)	12	0	25	8	3	-3
COc1ccc(CCNCc2ccc(C)s2)cc1OC	8	1	20	-1	9	2
Cc1oc(-c2ccccc2)nc1CN1C(=O)CN=C(c2ccccc2)c2ccccc21	7	4	13	9	13	-1
Nc1c2c(nc3sc4c(c13)CCCC4)CCCC2	11	1	23	92*	3	3
CCOC(=O)C1=C(C)OC(N)=C(C(=O)OCC)C12C(=O)Nc1ccc(Br)cc12 (configuration not stated)	3	0	26	51*	5	2
CC1(C)C2CC=C(CN3CCC(O)CC3)C1C2 (configuration not stated)	14	0	31	64*	2	-4
CC1(C)CSC(=NCc2ccccc2)N1	14	1	11	11	6	0
COc1ccc(CCN(C)Cc2ccc(F)cc2F)cc1OC	7	0	7	5	1	-1
COc1cc(NC(=O)CN2C3CCC2CC(O)(c2cccnc2)C3)cc(OC)c1 (configuration not stated)	49*	0	11	93*	0	-8
CCc1ccc(-c2nn(Cc3ccccc3)cc2C=O)cc1	12	-1	16	18	6	0
CCOC(=O)C1(CCc2ccccc2)CCN(Cc2cccc3c2OCO3)CC1	5	8	11	79*	6	0
Cc1cccc(N2C(=O)NC(=O)/C(=C\c3cccn3-c3ccc(Cl)cc3)C2=O)c1	402*	1	12	47	3	1
Clc1ccccc1CNC1CN2CCC1CC2 (configuration not stated)	7	0	17	12	0	2
SMILES	Avidin fluor	ABCB1 inh	GSH fluor	Lmaj promast	ABCG2 block	PKD1 inh	others
O=C(c1ccc(N2CC3CC(C2)c2cccc(=O)n2C3)c([N+](=O)[O-])c1)N1CCCCC1 (configuration not stated)	15	.	9	55*	1	-11
CCCCn1c(O)c(C(C)=NC(Cc2c[nH]c3ccccc23)C(=O)OC)c(=O)[nH]c1=O (configuration not stated)	15	1	34	99*	4	-3
Cc1nn(Cc2ccccc2)c(C)c1C(=O)OCC(=O)Nc1ccccc1SCC#N	8	3	57	0	3	-3
c1ccc(CNCCc2ccc3c(c2)OCO3)nc1	4	0	23	0	0	-8
O=C(O)c1sc2cc(Cl)ccc2c1Cl	9	.	.	.	.	.
O=C(COc1ccc(Br)cc1)N1CCN(C2CCCC2)CC1	37	0	11	93*	1	-10
Cc1ccc(C(=O)C2CN3CCC2CC3)cc1 (configuration not stated)	12	0	14	74*	1	-7
CCOC(=O)c1ccc(N=C(CC)c2c(O)n(C)c(=O)n(C)c2=O)cc1	9	.	.	.	.	.
CCc1ccc(N2C(=O)NC(=O)/C(=C\c3cccn3CCOc3ccc(C(C)C)cc3)C2=O)cc1	15	0	4	95*	-3	-15
O=c1[nH]c(=O)n(CCC2=CCCCC2)c(O)c1C=Nc1cccc(F)c1	57*	0	12	-3	2	-5
O=C1NC(=O)C(CCc2ccccn2)(Cc2ccc3c(c2)OCO3)C(=O)N1CCc1ccccc1 (configuration not stated)	16	1	17	98*	2	-11
COc1ccc(CCNC(=O)COC(=O)Cc2ccccc2)cc1	11	0	10	-9	5	-18
CCN1CCN(Cc2cc(Br)cc(Br)c2O)CC1	6	1	55	73*	2	3
COc1ccc(CCNC(C)CCc2ccc(OC)cc2)cc1 (configuration not stated)	8	0	42	93*	1	-2
CC1CCCCN1C(=O)c1ccc(N2CC3CC(C2)c2cccc(=O)n2C3)c([N+](=O)[O-])c1 (configuration not stated)	15	.	9	65*	0	-7
CS(=O)(=O)NCc1nnc2n1-c1ccc(Cl)cc1C(c1ccccc1)=NC2	3	0	6	-7	1	16
CCCCN1CCC(O)(c2ccccc2)C(C(=O)c2ccccc2)C1 (configuration not stated)	20	1	23	97*	0	4
Nc1c(C(=O)OCC2CCCO2)c2nc3ccccc3nc2n1Cc1cccs1 (configuration not stated)	23	2	11	95*	7	-2
Clc1cccc(CN2CCCCC2c2cccnc2)c1 (configuration not stated)	.	.	.	90*	.	-2
CC(C)c1cccc(C(C)C)c1OCCn1ccnc1	28	1	22	94*	0	4
COc1ccc(C(=O)C2CCCN(C3CSCCSC3)C2)c(OC)c1 (configuration not stated)	2	3	14	21	9	-7
COc1ccc(OCC(=O)N2CCN(CC3CC4C=CC3C4)CC2)cc1 (configuration not stated)	6	0	43	87*	0	0
CN1CCN(c2cccc3c2C(=O)c2ccccc2C3=O)CC1	12	1	12	18	16	101*	PKD FP artifact=-9
